{
  "source": "ChEMBL document CHEMBL1158399",
  "about": "“Synthesis, biological evaluation and molecular modeling of oxoisoaporphine and oxoaporphine derivatives as new dual inhibitors of acetylcholinesterase/butyrylcholinesterase” (Eur J Med Chem, 2009)",
  "key": {"[1]": {"assay": "Selectivity ratio of IC50 for equine serum BuChE to IC50 for electric eel AChE", "how_it_was_run": "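Modified Ellman assays with electric eel AChE and equine serum BuChE (enzyme stocks 2.0 units/mL). AChE substrate was acetylthiocholine chloride (0.01 M stock), in phosphate buffer pH 8.0 with DTNB (0.01 M stock), after 15 min inhibitor preincubation. A412 read over 1 min at 37 °C. IC50s are means ± SEM of three experiments; ratio = IC50(BuChE)/IC50(AChE).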"}, "[2]": {"target": "Cholinesterase (Equus caballus, UniProt P81908)", "sequence (P81908 whole entry)": "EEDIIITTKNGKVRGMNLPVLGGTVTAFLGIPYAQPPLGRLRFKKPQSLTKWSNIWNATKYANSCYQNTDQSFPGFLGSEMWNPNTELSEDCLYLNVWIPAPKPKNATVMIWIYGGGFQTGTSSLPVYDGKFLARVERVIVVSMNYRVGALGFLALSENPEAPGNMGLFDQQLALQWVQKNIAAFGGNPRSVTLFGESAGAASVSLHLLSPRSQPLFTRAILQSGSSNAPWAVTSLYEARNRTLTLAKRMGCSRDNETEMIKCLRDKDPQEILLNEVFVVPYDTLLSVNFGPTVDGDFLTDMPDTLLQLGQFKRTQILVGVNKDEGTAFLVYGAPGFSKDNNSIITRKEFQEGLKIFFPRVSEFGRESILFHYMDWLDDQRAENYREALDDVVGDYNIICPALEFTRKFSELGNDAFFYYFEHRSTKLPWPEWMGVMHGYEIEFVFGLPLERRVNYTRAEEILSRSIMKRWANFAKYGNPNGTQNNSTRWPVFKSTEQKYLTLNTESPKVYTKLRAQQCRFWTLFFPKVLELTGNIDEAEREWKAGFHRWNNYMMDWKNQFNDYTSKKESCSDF", "assay": "Inhibition of equine serum BuChE by Ellman's method", "how_it_was_run": "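Modified Ellman assay with equine serum BuChE (enzyme stock 2.0 units/mL), run the same way as the AChE assay. Phosphate buffer pH 8.0 with DTNB (0.01 M stock). Inhibitor incubated 15 min with enzyme, buffer and DTNB before substrate was added. Absorbance rise at 412 nm read over 1 min at 37 °C. IC50 given as mean ± SEM of three experiments.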"}, "[3]": {"target": "T1, Acetylcholinesterase (Electrophorus electricus, UniProt O42275)", "T1 sequence (O42275 whole entry)": "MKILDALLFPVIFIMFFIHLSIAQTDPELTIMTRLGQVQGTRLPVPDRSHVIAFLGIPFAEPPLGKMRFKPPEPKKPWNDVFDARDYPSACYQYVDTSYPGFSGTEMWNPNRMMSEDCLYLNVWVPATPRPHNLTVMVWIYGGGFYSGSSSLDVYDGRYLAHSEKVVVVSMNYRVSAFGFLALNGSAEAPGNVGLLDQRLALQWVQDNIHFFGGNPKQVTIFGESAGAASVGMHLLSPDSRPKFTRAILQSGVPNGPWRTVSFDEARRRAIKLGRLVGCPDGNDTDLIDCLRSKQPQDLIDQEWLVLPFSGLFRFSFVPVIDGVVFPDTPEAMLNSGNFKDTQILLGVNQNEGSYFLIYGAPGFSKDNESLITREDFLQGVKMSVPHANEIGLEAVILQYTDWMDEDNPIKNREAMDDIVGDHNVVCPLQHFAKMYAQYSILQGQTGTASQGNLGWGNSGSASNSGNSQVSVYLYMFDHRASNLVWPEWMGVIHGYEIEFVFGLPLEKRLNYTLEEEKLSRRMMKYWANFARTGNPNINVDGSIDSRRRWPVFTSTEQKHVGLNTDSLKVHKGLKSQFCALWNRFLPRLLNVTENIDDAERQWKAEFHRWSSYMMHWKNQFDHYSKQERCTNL", "assay": "Inhibition of electric eel AChE by Ellman's method"}, "[4]": {"target": "T1, Acetylcholinesterase", "assay": "Inhibition of electric eel AChE by LB plot"}},
  "data": [
    {"compound": "CC[N+](C)(CC)CCCNC(=O)c1cnc2c3c(cccc13)-c1ccccc1C2=O", "values": [
      {"measurement": "Ratio IC50", "setting": "[1]", "value": 15},
      {"measurement": "IC50", "setting": "[2]", "value": 9.72, "unit": "µM"},
      {"measurement": "IC50", "setting": "[3]", "value": 0.65, "unit": "µM"}
    ]},
    {"compound": "Nc1ccc2c(c1)C(=O)c1cccc3ccnc-2c13", "values": [
      {"measurement": "Ki", "setting": "[4]", "value": 3.86, "unit": "µM"},
      {"measurement": "IC50", "setting": "[2]", "value": "> 100", "unit": "µM"}
    ]},
    {"compound": "C[N+]1(CCCNC(=O)c2cnc3c4c(cccc24)-c2ccccc2C3=O)CCCCC1", "values": [
      {"measurement": "Ki", "setting": "[4]", "value": 0.11, "unit": "µM"},
      {"measurement": "Ratio IC50", "setting": "[1]", "value": 57},
      {"measurement": "IC50", "setting": "[2]", "value": 6.24, "unit": "µM"},
      {"measurement": "IC50", "setting": "[3]", "value": 0.11, "unit": "µM"}
    ]},
    {"compound": "C[N+](C)(C)CCNC(=O)c1cnc2c3c(cccc13)-c1ccccc1C2=O", "values": [
      {"measurement": "Ratio IC50", "setting": "[1]", "value": 1},
      {"measurement": "IC50", "setting": "[2]", "value": 5.03, "unit": "µM"},
      {"measurement": "IC50", "setting": "[3]", "value": 3.32, "unit": "µM"}
    ]},
    {"compound": "C[N+]1(CCNC(=O)c2cnc3c4c(cccc24)-c2ccccc2C3=O)CCCCC1", "values": [
      {"measurement": "Ratio IC50", "setting": "[1]", "value": 16},
      {"measurement": "IC50", "setting": "[2]", "value": 6.76, "unit": "µM"},
      {"measurement": "IC50", "setting": "[3]", "value": 0.35, "unit": "µM"}
    ]},
    {"compound": "C[N+](C)(C)CCC(=O)Nc1ccc2c(c1)C(=O)c1cccc3ccnc-2c13", "values": [
      {"measurement": "Ratio IC50", "setting": "[1]", "value": 590},
      {"measurement": "IC50", "setting": "[2]", "value": 2.82, "unit": "µM"}
    ]},
    {"compound": "O=C(NCCCO)c1cnc2c3c(cccc13)-c1ccccc1C2=O", "values": [
      {"measurement": "Ratio IC50", "setting": "[1]", "value": 4},
      {"measurement": "IC50", "setting": "[2]", "value": 53.3, "unit": "µM"},
      {"measurement": "IC50", "setting": "[3]", "value": 12.2, "unit": "µM"}
    ]},
    {"compound": "C[N+]1(CCC(=O)Nc2ccc3c(c2)C(=O)c2cccc4ccnc-3c24)CCCCC1", "values": [
      {"measurement": "Ki", "setting": "[4]", "value": 0.00031, "unit": "µM"},
      {"measurement": "Ratio IC50", "setting": "[1]", "value": 1250},
      {"measurement": "IC50", "setting": "[2]", "value": 0.6, "unit": "µM"},
      {"measurement": "IC50", "setting": "[3]", "value": 0.00048, "unit": "µM"}
    ]},
    {"compound": "C[N+]1(CCCNC(=O)c2cnc3c4c(cccc24)-c2ccccc2C3=O)CCOCC1", "values": [
      {"measurement": "Ratio IC50", "setting": "[1]", "value": 4},
      {"measurement": "IC50", "setting": "[2]", "value": 4.75, "unit": "µM"},
      {"measurement": "IC50", "setting": "[3]", "value": 1.05, "unit": "µM"}
    ]},
    {"compound": "O=C1c2ccccc2-c2cccc3ccnc1c23", "values": [
      {"measurement": "Ki", "setting": "[4]", "value": 14.6, "unit": "µM"},
      {"measurement": "Ratio IC50", "setting": "[1]", "value": 0.4},
      {"measurement": "IC50", "setting": "[2]", "value": 4.01, "unit": "µM"},
      {"measurement": "IC50", "setting": "[3]", "value": 10.6, "unit": "µM"}
    ]},
    {"compound": "C[N+](C)(C)CCCNC(=O)c1cnc2c3c(cccc13)-c1ccccc1C2=O", "values": [
      {"measurement": "Ratio IC50", "setting": "[1]", "value": 1},
      {"measurement": "IC50", "setting": "[2]", "value": 2.71, "unit": "µM"},
      {"measurement": "IC50", "setting": "[3]", "value": 3.16, "unit": "µM"}
    ]},
    {"compound": "C[N+]1(CCNC(=O)c2cnc3c4c(cccc24)-c2ccccc2C3=O)CCOCC1", "values": [
      {"measurement": "Ratio IC50", "setting": "[1]", "value": 9},
      {"measurement": "IC50", "setting": "[2]", "value": 11.7, "unit": "µM"},
      {"measurement": "IC50", "setting": "[3]", "value": 1.24, "unit": "µM"}
    ]},
    {"compound": "CC[N+](C)(CC)CCNC(=O)c1cnc2c3c(cccc13)-c1ccccc1C2=O", "values": [
      {"measurement": "Ratio IC50", "setting": "[1]", "value": 5},
      {"measurement": "IC50", "setting": "[2]", "value": 8.14, "unit": "µM"},
      {"measurement": "IC50", "setting": "[3]", "value": 1.71, "unit": "µM"}
    ]},
    {"compound": "O=C(NCCO)c1cnc2c3c(cccc13)-c1ccccc1C2=O", "values": [
      {"measurement": "Ratio IC50", "setting": "[1]", "value": 4},
      {"measurement": "IC50", "setting": "[2]", "value": 68.7, "unit": "µM"},
      {"measurement": "IC50", "setting": "[3]", "value": 18, "unit": "µM"}
    ]},
    {"compound": "CC[N+](C)(CC)CCC(=O)Nc1ccc2c(c1)C(=O)c1cccc3ccnc-2c13", "values": [
      {"measurement": "Ratio IC50", "setting": "[1]", "value": 1980},
      {"measurement": "IC50", "setting": "[2]", "value": 5.19, "unit": "µM"},
      {"measurement": "IC50", "setting": "[3]", "value": 0.00262, "unit": "µM"}
    ]}
  ]
}
